The labels stand for the following.
B1: Osa-1-4 twister ribozyme (parent)
chain: CCGCCUAACACUGCCAAUGCCGGUCCCAAGCCCGGAUAAAAGUGGAGGGGGCGG

This data set covers variants of B1. In words: self-cleavage, relative activity (ratio to wild type); higher = more cleavage; co-transcriptional. The method in brief: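 A DNA template for a 54-nucleotide Oryza sativa twister ribozyme was synthesised with 97 % wild-type base and 1 % of each other base at the 48 positions downstream of the cleavage site. It was transcribed in vitro for 2 h at 37 °C, allowing co-transcriptional self-cleavage, then reverse-transcribed with a template-switching oligonucleotide, PCR-amplified and deep-sequenced. Cleavage status was scored from reads with or without upstream sequence. Relative activity is fraction cleaved normalised to wild type.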
A16C A40U: the self-cleavage was 0.52. A16G C25A: the self-cleavage worked out at 0.24. For A16G C25G the value was 0.16; for A16G C25U, 0.94. For C15U U12G the value was 0.1; for C15U U12C, 0.06.

On to C15U U12A, for which the self-cleavage was 0.11. For A16G G34U the value was 0.82; for A16G G34C, 0.74. For A16G G34A the value was 0.84. Next, A16G G45A: 0.55.

In the case of A16G G45U, the self-cleavage came out at 0.19.

A16G G45C: the self-cleavage was found to be 0.08.

Regarding A16G A39G, the self-cleavage amounted to 0.9. Next, A16G A39U: 0.97; A16G A39C: 1.01. Take A16G C52A: the self-cleavage was 0.97. For A16G C52G, the self-cleavage worked out at 1. Next, A16G C52U: 0.99; C15U G47C: 0.05.

In the case of C15U G47U, the self-cleavage is 0.05. For C15U G47A the value was 0.06; for A16C G45A, 0.17; for A16C G45U, 0.09. Next, A16C G45C: 0.05; A16G G19A: 0.98; A16G G19U: 0.57. As for A16G G19C, the self-cleavage was found to be 0.4.

For A16G C20A, the self-cleavage was 0.86. For A16G C20U the value was 0.99; for A16G C20G, 0.19.

With C15U G44A, the self-cleavage stood at 0.08. Take C15U G44U: the self-cleavage stood at 0.16. Next, C15U G44C: 0.23; A16G C21G: 0.12.

A16G C21A: the self-cleavage was determined as 0.8. Next, A16G C21U: 0.98; A16C G42C: 0.11; A16C G42A: 0.6. Next, A16C G42U: 0.52. For A16G C15G the value was 0.78; for A16G C15U, 0.45. For the variant A16G C15A, the self-cleavage was determined as 0.61. For C15U C25U the value was 0.08; for C15U C25G, 0.04. Regarding C15U G22U, the self-cleavage was determined as 0.11. Next, C15U G22A: 0.17; C15U G22C: 0.03. Next, A16C G50U: 0.97.

For the variant A16C G50C, the self-cleavage amounted to 0.82.

As for A16C G50A, the self-cleavage was determined as 0.71. As for A16G A29U, the self-cleavage stood at 0.27. Next, A16G A29G: 0.39; A16G A29C: 0.08.

For A16G G30A, the self-cleavage came to 0.04. Next, A16G G30U: 0.04; A16G G30C: 0.05. Next, A16G A40G: 0.77; A16G A40U: 0.88; A16G A40C: 0.11. Next, C15U G13A: 0.05; C15U G13U: 0.02. As to C15U G13C, the self-cleavage turned out to be 0.02. For C15U C27A the value was 0.07; for C15U C27U, 0.08; for C15U C27G, 0.06.

As to A16C A36U, the self-cleavage was found to be 0.99. For A16C A36G the value was 1.01. Next, A16C A36C: 0.33; A16G A28C: 1.

With A16G A28U, the self-cleavage came to 0.92. For A16G A28G the value was 0.6. Next, A16G C31U: 0.94. For A16G C31G the value was 0.16; for A16G C31A, 0.03. As for A16G C9A, the self-cleavage worked out at 0.59. In the case of A16G C9G, the self-cleavage came to 0.92.

For A16G C9U, the self-cleavage turned out to be 0.84. Next, C15U G19A: 1.03; C15U G19U: 0.46; C15U G19C: 0.12. Next, A16C C11A: 0.58; A16C C11U: 0.86; A16C C11G: 0.17. For A16C G47C the value was 0.05. For the variant A16C G47U, the self-cleavage amounted to 0.13. Next, A16C G47A: 0.14; A16C A29C: 0.05; A16C A29U: 0.07. Next, A16C A29G: 0.11; A16G A41U: 1.05. Next, A16G A41G: 0.74; A16G A41C: 0.99. Consider A16C U43C, for which the self-cleavage was 0.33. Next, A16C U43A: 0.7; A16C U43G: 0.16; A16C G13A: 0.08. Next, A16C G13U: 0.04; A16C G13C: 0.04.

Consider A16C C33U, for which the self-cleavage is 0.55.

Take A16C C33A: the self-cleavage was found to be 0.08. For A16C C33G the value was 0.06.

With A16C C9G, the self-cleavage stood at 0.51. For A16C C9U the value was 0.77; for A16C C9A, 0.5; for A16G, 1.01. For A16C the value was 0.97. Next, A16C G44C: 0.97; A16C G44U: 0.94.

Regarding A16C G44A, the self-cleavage is 0.95. For A16C G23C the value was 0.04.

As for A16C G23U, the self-cleavage turned out to be 0.06. A16C G23A: the self-cleavage amounted to 0.14. Consider C15U C31G, for which the self-cleavage worked out at 0.06. In the case of C15U C31U, the self-cleavage was 0.06.

On to C15U C31A, for which the self-cleavage came to 0.03. As for C15U G34A, the self-cleavage was 0.21.

As to C15U G34C, the self-cleavage was 0.09. For C15U G34U the value was 0.15; for A16G C14G, 0.53. For A16G C14U the value was 0.64. For A16G C14A the value was 0.15. As for A16G A38U, the self-cleavage was 1.05. Next, A16G A38G: 0.97; A16G A38C: 0.98; A16C G35C: 0.17. Take A16C G35U: the self-cleavage was found to be 0.64. Next, A16C G35A: 0.61. In the case of A16G C32A, the self-cleavage worked out at 0.08. Next, A16G C32U: 0.09; A16G C32G: 0.19; A16G G47A: 0.6.

In the case of A16G G47U, the self-cleavage was found to be 0.49. With A16G G47C, the self-cleavage came out at 0.2. Turning to A16G G23U, the self-cleavage was 0.14.

For A16G G23A, the self-cleavage was 0.68. Next, A16G G23C: 0.09; A16G A7C: 0.08. Regarding A16G A7U, the self-cleavage was found to be 0.13.

For the variant A16G A7G, the self-cleavage is 0.61. For A16C A8C the value was 0.13. Next, A16C A8U: 0.19. For A16C A8G, the self-cleavage came to 0.36. Next, A16G C33A: 0.26; A16G C33U: 0.87; A16G C33G: 0.08.

As to C15U G54C, the self-cleavage amounted to 0.14.

As to C15U G54A, the self-cleavage amounted to 0.16.

On to C15U G54U, for which the self-cleavage came out at 0.43.

For A16C C25U, the self-cleavage was found to be 0.72. For A16C C25G the value was 0.1; for A16C C25A, 0.08.

On to A16C U24C, for which the self-cleavage amounted to 0.17. For A16C U24A, the self-cleavage was found to be 0.11. As for A16C U24G, the self-cleavage turned out to be 0.04. Next, A16C A28C: 0.83. For A16C A28U the value was 0.76. For A16C A28G the value was 0.16; for C15U C52U, 0.48. In the case of C15U C52A, the self-cleavage was 0.26. For C15U C52G the value was 0.41; for A16G G13A, 0.2; for A16G G13C, 0.02. For the variant A16G G13U, the self-cleavage is 0.04. Next, A16G A17G: 0.92; A16G A17U: 0.94. As for A16G A17C, the self-cleavage was determined as 0.91.

The values above are taken from the RNAGym collection of RNA variant scans (doi:10.1002/anie.201605470).
